Residue numbers refer to the chain shown, from its start. Calls of active or inactive are those of the source. The rule behind the calls is not given here.
How the values were obtained:
Mus musculus [1] = test: Cardioprotective activity against DOX-induced acute heart failure DCM in ip dosed C57BL/6J mouse model assessed as increase in ejection fraction administered qd from day 10 post DOX-challenge measured after 50 days by echocardiography; type: functional, organism-based
[2] = molecular target: T1, High mobility group protein B1 (Mus musculus) (UniProt P63158); test: Inhibition of HMGB1 in mouse RAW264.7 cells assessed as LPS-induced TNFalpha release treated for 2 hrs prior to LPS-challenge measured after 16 hrs by ELISA; type: cell-based
T1 sequence (whole entry): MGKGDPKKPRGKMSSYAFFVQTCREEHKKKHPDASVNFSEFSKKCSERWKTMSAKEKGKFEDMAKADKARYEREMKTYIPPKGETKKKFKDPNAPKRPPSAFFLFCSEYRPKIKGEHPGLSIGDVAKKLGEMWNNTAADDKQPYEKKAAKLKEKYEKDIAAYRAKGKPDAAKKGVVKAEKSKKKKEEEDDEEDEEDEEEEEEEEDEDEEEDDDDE
Method in brief: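 RAW 264.7 murine macrophage-like cells grown in RPMI 1640 with 10% heat-inactivated FBS and 2 mM glutamine, 5% CO2. Compounds or HMGB1 neutralizing antibody added 2 h before LPS (0.01 ng/mL), then 16 h stimulation; TNF-α in supernatant measured by ELISA. Each compound run at least twice in triplicate; ED50 given with 95% confidence interval.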

Mus musculus [3] = test: Cardioprotective activity against DOX-induced acute heart failure DCM in ip dosed C57BL/6J mouse model assessed as improvement in the maximum ascending rate of the LV pressure administered qd from day 10 post DOX-challenge measured after 50 days by echocardiography; type: functional, organism-based
Mus musculus [4] = test: Cardioprotective activity against DOX-induced acute heart failure DCM in ip dosed C57BL/6J mouse model assessed as increase in survival rate administered qd from day 10 post DOX-challenge measured after 50 days by echocardiography; type: functional, organism-based
Mus musculus [5] = test: Cardioprotective activity against DOX-induced acute heart failure DCM in ip dosed C57BL/6J mouse model assessed as improvement in the maximum descending rate of the LV pressure administered qd from day 10 post DOX-challenge measured after 50 days by echocardiography; type: functional, organism-based
Mus musculus [6] = test: Cardioprotective activity against DOX-induced acute heart failure DCM in ip dosed C57BL/6J mouse model assessed as increase in fractional shortening administered qd from day 10 post DOX-challenge measured after 50 days by echocardiography; type: functional, organism-based
[7] = molecular target: T2, High mobility group protein B1 (Homo sapiens, UniProt P09429); test: Binding affinity to HMGB1 (unknown origin)
T2 sequence (P09429 whole entry): T1 sequence (whole entry) with D189E, E202D

Mus musculus [8] = test: Cardioprotective activity against DOX-induced chronic heart failure DCM ip dosed C57BL/6J mouse model assessed as improvement of diastolic interventricular septum administered qd from day 70 post DOX challenge measured after 35 days; type: functional, organism-based
Mus musculus [9] = test: Cardioprotective activity against DOX-induced chronic heart failure DCM ip dosed C57BL/6J mouse model assessed as improvement of systolic interventricular septum administered qd from day 70 post DOX challenge measured after 35 days; type: functional, organism-based
Mus musculus [10] = test: Cardioprotective activity against DOX-induced chronic heart failure DCM ip dosed C57BL/6J mouse model assessed as improvement of LV diastolic anterior wall administered qd from day 70 post DOX challenge measured after 35 days; type: functional, organism-based
Mus musculus [11] = test: Cardioprotective activity against DOX-induced chronic heart failure DCM ip dosed C57BL/6J mouse model assessed as improvement of fractional shortening administered qd from day 70 post DOX challenge measured after 35 days; type: functional, organism-based
Mus musculus [12] = test: Cardioprotective activity against DOX-induced chronic heart failure DCM ip dosed C57BL/6J mouse model assessed as improvement of ejection fraction administered qd from day 70 post DOX challenge measured after 35 days; type: functional, organism-based
Mus musculus [13] = test: Cardioprotective activity against DOX-induced chronic heart failure DCM ip dosed C57BL/6J mouse model assessed as increase in survival rate administered qd from day 70 post DOX challenge measured after 35 days; type: functional, organism-based
Method in brief: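 Chronic DOX model: ip DOX at 3.5 mg/kg weekly for 8 weeks, then once-daily treatment with the indicated agent beginning two weeks after the last DOX dose. Survival followed by Kaplan-Meier curves and compared with a log rank test, n = 20/group.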

Row | Compound | ED50 [2] [µM] | Activity (Mus musculus [1]) | Activity (Mus musculus [3]) | Activity (Mus musculus [4]) | Activity (Mus musculus [5]) | Activity (Mus musculus [6]) | further results
1 | CC1(C)[C@@H](O[C@H]2O[C@H](C(=O)O)[C@@H](O)[C@H](O)[C@H]2O[C@@H]2O[C@H](C(=O)O)[C@@H](O)[C@H](O)[C@H]2O)CC[C@]2(C)[C@H]3C(=O)C=C4[C@@H]5C[C@@](C)(CNCC(=O)O)CC[C@]5(C)CC[C@@]4(C)[C@]3(C)CC[C@@H]12 | – | inactive | inactive | inactive | inactive | inactive | inhibition [2]: inactive
2 | CC1(C)[C@@H](O[C@H]2O[C@H](C(=O)O)[C@@H](O)[C@H](O)[C@H]2O[C@@H]2O[C@H](C(=O)O)[C@@H](O)[C@H](O)[C@H]2O)CC[C@]2(C)[C@H]3C(=O)C=C4[C@@H]5C[C@@](C)(CN[C@@H](Cc6c[nH]c7ccccc67)C(=O)O)CC[C@]5(C)CC[C@@]4(C)[C@]3(C)CC[C@@H]12 | 144 | Active | Active | Active | Active | Active | –
3 | CC1(C)[C@@H](O[C@H]2O[C@H](C(=O)O)[C@@H](O)[C@H](O)[C@H]2O[C@@H]2O[C@H](C(=O)O)[C@@H](O)[C@H](O)[C@H]2O)CC[C@]2(C)[C@H]3C(=O)C=C4[C@@H]5C[C@@](C)(CN[C@@H](CC(=O)O)C(=O)O)CC[C@]5(C)CC[C@@]4(C)[C@]3(C)CC[C@@H]12 | 144 | Active | Active | Active | Active | Active | Activity (Mus musculus [8]): inactive; Activity (Mus musculus [9]): inactive; Activity (Mus musculus [10]): inactive; Activity (Mus musculus [11]): inactive; Activity (Mus musculus [12]): inactive; Activity (Mus musculus [13]): inactive
4 | CC1(C)[C@@H](O[C@H]2O[C@H](C(=O)O)[C@@H](O)[C@H](O)[C@H]2O[C@@H]2O[C@H](C(=O)O)[C@@H](O)[C@H](O)[C@H]2O)CC[C@]2(C)[C@H]3C(=O)C=C4[C@@H]5C[C@@](C)(CN[C@@H](CO)C(=O)O)CC[C@]5(C)CC[C@@]4(C)[C@]3(C)CC[C@@H]12 | 161 | Active | Active | Active | Active | Active | –
5 | CCCNC[C@@]1(C)CC[C@]2(C)CC[C@]3(C)C(=CC(=O)[C@@H]4[C@@]5(C)CC[C@H](O[C@H]6O[C@H](C(=O)O)[C@@H](O)[C@H](O)[C@H]6O[C@@H]6O[C@H](C(=O)O)[C@@H](O)[C@H](O)[C@H]6O)C(C)(C)[C@@H]5CC[C@]43C)[C@@H]2C1 | 226 | – | – | – | – | – | –
6 | CC1(C)[C@@H](O[C@H]2O[C@H](C(=O)O)[C@@H](O)[C@H](O)[C@H]2O[C@@H]2O[C@H](C(=O)O)[C@@H](O)[C@H](O)[C@H]2O)CC[C@]2(C)[C@H]3C(=O)C=C4[C@@H]5C[C@@](C)(CN[C@@H](Cc6ccccc6)C(=O)O)CC[C@]5(C)CC[C@@]4(C)[C@]3(C)CC[C@@H]12 | – | – | – | – | – | – | inhibition [2]: inactive
7 | CC1(C)[C@@H](O[C@H]2O[C@H](C(=O)O)[C@@H](O)[C@H](O)[C@H]2O[C@@H]2O[C@H](C(=O)O)[C@@H](O)[C@H](O)[C@H]2O)CC[C@]2(C)[C@H]3C(=O)C=C4[C@@H]5C[C@@](C)(CN[C@@H](Cc6ccc(O)cc6)C(=O)O)CC[C@]5(C)CC[C@@]4(C)[C@]3(C)CC[C@@H]12 | – | – | – | – | – | – | inhibition [2]: inactive
8 | CC1(C)[C@@H](O[C@H]2O[C@H](C(=O)O)[C@@H](O)[C@H](O)[C@H]2O[C@@H]2O[C@H](C(=O)O)[C@@H](O)[C@H](O)[C@H]2O)CC[C@]2(C)[C@H]3C(=O)C=C4[C@@H]5C[C@@](C)(CNC6CCCCC6)CC[C@]5(C)CC[C@@]4(C)[C@]3(C)CC[C@@H]12 | 193 | – | – | – | – | – | –

Continued, in another order:

Row | ED50 [2] [µM] | Compound | Activity (Mus musculus [1]) | Activity (Mus musculus [3]) | Activity (Mus musculus [4]) | Activity (Mus musculus [5]) | Activity (Mus musculus [6]) | further results
9 | 70 | CC1(C)[C@@H](O[C@H]2O[C@H](C(=O)O)[C@@H](O)[C@H](O)[C@H]2O[C@@H]2O[C@H](C(=O)O)[C@@H](O)[C@H](O)[C@H]2O)CC[C@]2(C)[C@H]3C(=O)C=C4[C@@H]5C[C@@](C)(C(=O)O)CC[C@]5(C)CC[C@@]4(C)[C@]3(C)CC[C@@H]12 [GLYCYRRHIZIN] | – | – | – | – | – | Kd [7]: 150 µM
10 | 337 | C[C@H](NC[C@@]1(C)CC[C@]2(C)CC[C@]3(C)C(=CC(=O)[C@@H]4[C@@]5(C)CC[C@H](O[C@H]6O[C@H](C(=O)O)[C@@H](O)[C@H](O)[C@H]6O[C@@H]6O[C@H](C(=O)O)[C@@H](O)[C@H](O)[C@H]6O)C(C)(C)[C@@H]5CC[C@]43C)[C@@H]2C1)C(=O)O | inactive | Active | inactive | Active | – | –
11 | 141 | CC1(C)[C@@H](O[C@H]2O[C@H](C(=O)O)[C@@H](O)[C@H](O)[C@H]2O[C@@H]2O[C@H](C(=O)O)[C@@H](O)[C@H](O)[C@H]2O)CC[C@]2(C)[C@H]3C(=O)C=C4[C@@H]5C[C@@](C)(CN[C@@H](CCC(=O)O)C(=O)O)CC[C@]5(C)CC[C@@]4(C)[C@]3(C)CC[C@@H]12 | Active | Active | Active | Active | Active | Activity (Mus musculus [8]): Active; Activity (Mus musculus [9]): Active; Activity (Mus musculus [10]): Active; Activity (Mus musculus [11]): Active; Activity (Mus musculus [12]): Active; Activity (Mus musculus [13]): Active

From ChEMBL document CHEMBL2311367, “Synthesis, biological evaluation, and molecular modeling of glycyrrhizin derivatives as potent high-mobility group box-1 inhibitors with anti-heart-failure activity in vivo” (J Med Chem, 2013)
